ChEMBL document CHEMBL1137090, “Heterocyclic bis-cations as starting hits for design of inhibitors of the bifunctional enzyme histidine-containing protein kinase/phosphatase from Bacillus subtilis” (J Med Chem, 2004)

Tests used:
[1] = target: T1, HPr kinase/phosphorylase (Bacillus subtilis (strain 168)) (UniProt O34483); assay: Percent inhibition of Histidine containing protein K in kinase assay with histidine containing protein at 10 uM
T1 sequence (whole entry): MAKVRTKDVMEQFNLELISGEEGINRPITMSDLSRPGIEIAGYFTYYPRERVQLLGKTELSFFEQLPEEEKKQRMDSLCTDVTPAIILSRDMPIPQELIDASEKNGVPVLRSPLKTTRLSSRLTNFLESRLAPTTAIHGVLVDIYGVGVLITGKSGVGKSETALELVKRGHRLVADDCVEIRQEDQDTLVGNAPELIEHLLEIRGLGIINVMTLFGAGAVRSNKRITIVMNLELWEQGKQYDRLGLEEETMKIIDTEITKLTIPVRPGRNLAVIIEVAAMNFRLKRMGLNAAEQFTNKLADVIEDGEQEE
How it was run: (§1)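 Single-point kinase test at 10 and 100 µM final compound. HPr(His)6 (10 µM) is phosphorylated by 100 nM B. subtilis HPrK/P(Trx-His6-S-tag) with 0.5 mM [γ-32P]ATP, 5 mM MgCl2, 2 mM FBP, 0.1% BSA, 50 mM Tris pH 8; 37 °C, 10 min. 32P incorporation measured on P81 paper by scintillation.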

[2] = target: T1, HPr kinase/phosphorylase (Bacillus subtilis (strain 168)); assay: Percent inhibition of Histidine containing protein K in kinase assay with histidine containing protein at 100 uM; how it was run: as §1
[3] = Hill slope for the compound was measured for inhibition of Crh kinase assay
[4] = target: T1, HPr kinase/phosphorylase (Bacillus subtilis (strain 168)); assay: Percent inhibition of Histidine containing protein K in kinase assay at 10 uM; how it was run: as §1
HPr kinase/phosphorylase [5] = target: T2, HPr kinase/phosphorylase (Bacillus subtilis (strain 168), UniProt O34483); assay: Inhibition of histidine containing protein in kinase assay
T2 sequence (O34483 whole entry): T1 sequence (whole entry)
How it was run: (§2)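 B. subtilis HPrK/P(Trx-His6-S-tag) kinase, 100 nM, added last to start the reaction with 10 µM HPr(His)6 or Crh(His)6, 0.5 mM [γ-32P]ATP, 5 mM MgCl2, 2 mM FBP, 0.1% BSA, 50 mM Tris pH 8, 10% DMSO; 37 °C, 10 min. Read-out is P81 paper capture, H3PO4 washes and scintillation counting. Thirteen serial inhibitor concentrations, typically in triplicate; EC50 and Hill coefficient from nonlinear regression.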

[6] = target: HPr kinase/phosphorylase (Bacillus subtilis) (UniProt O34483); assay: Effective concentration for inhibition of HPr kinase/phosphorylase in kinase assay
[7] = target: T1, HPr kinase/phosphorylase (Bacillus subtilis (strain 168)); assay: Percent inhibition of Histidine containing protein K in kinase assay at 100 uM; how it was run: as §1
[8] = Hill slope for the compound was measured for inhibition of histidine containing protein kinase assay; how it was run: as §2
[9] = target: T1, HPr kinase/phosphorylase (Bacillus subtilis (strain 168)); assay: Percent inhibition of Histidine containing protein K/P in kinase assay; set-up: concentration or dose not given beside the values; conditions: concentration not given here
HPr kinase/phosphorylase [10] = target: T2, HPr kinase/phosphorylase; assay: Inhibition of histidine containing protein in phosphatase assay
How it was run: (§3)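 Substrates HPr(His)6 or Crh(His)6 (8 µM final) are first fully phosphorylated by HPrK/P with [γ-32P]ATP and FBP, pH 8, 37 °C. Inhibitor, 13 serial concentrations premixed with inorganic phosphate (K2HPO4/KH2PO4, pH 8.0, 1 mM final), then added and incubated 2 h at 37 °C. Precipitating top concentrations excluded. Read-out by P81/scintillation; mean of n = 3; EC50 and Hill coefficient by nonlinear regression.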

[11] = Combined index for the compound to that of ADP in kinase assay against Crh
[12] = Combined index for the compound to that of ADP in kinase assay against histidine containing protein
How it was run: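 B. subtilis HPrK/P(Trx-His6-S-tag), 100 nM, phosphorylating 10 µM HPr(His)6 or Crh(His)6; [γ-32P]ATP 0.5 mM, 50 mM Tris pH 8, 5 mM MgCl2, 2 mM FBP, 0.1% BSA, 37 °C, 10 min. Inhibitor and ADP co-varied at a constant ratio set by their separate EC50s; ≥13 conditions in triplicate. Chou-Talalay combination index computed at EC50.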

[13] = Hill slope for the compound was measured for inhibition of Crh phosphatase assay
[14] = Effective concentration for inhibition of […] in phosphatase assay; set-up: species or system Bacillus subtilis; how it was run: as §3
[15] = Effective concentration for inhibition of […] in kinase assay along with ADP; set-up: species or system Bacillus subtilis
How it was run: (§4)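 Kinase reaction, 37 °C 10 min: 100 nM HPrK/P(Trx-His6-S-tag), 10 µM HPr(His)6 or Crh(His)6, 0.5 mM [γ-32P]ATP, 2 mM FBP, 0.1% BSA, pH 8 Tris. ADP given alone or combined with inhibitor at a fixed concentration ratio; ≥13 conditions in triplicate. Phosphate retained on P81 paper is counted. EC50 and Hill coefficient fitted by nonlinear regression.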

HPr kinase/phosphorylase [16] = target: T2, HPr kinase/phosphorylase; assay: Inhibition of histidine containing protein in kinase assay with ADP; how it was run: as §4
[17] = Hill slope for the compound was measured for inhibition of Crh kinase assay along with ADP
[18] = Hill slope for the compound was measured for inhibition of histidine containing protein kinase assay along with ADP; how it was run: as §4
[19] = Hill slope for the compound was measured for inhibition of histidine containing protein phosphatase assay; how it was run: as §3

SMILES | inhibition [1] | inhibition [2] | further results
Nc1n(Cc2ccccc2)c2ccccc2[n+]1CCCO | 4% | 6% | –
Nc1n(Cc2ccccc2)c2ccccc2[n+]1CCCCCCCCN1CCN(c2ccccc2)CC1 | 33% | 86% | –
NCCCCCC[n+]1c(N)n(Cc2ccccc2)c2ccccc21 | 12% | 33% | –
CCCCCCCCCCCC[n+]1c(N)n(Cc2ccccc2)c2ccccc21 | – | – | Activity [3]: 6.4; inhibition [4]: 18%; EC50 (HPr kinase/phosphorylase [5]): 29 µM; EC50 [6]: 32 µM; inhibition [7]: 90%; Activity [8]: 5.3
CN1CCN(CCCCCCCCCCCC[n+]2c(N)n(Cc3ccccc3)c3ccccc32)CC1 | 35% | 93% | –
Nc1n(Cc2ccccc2)c2ccccc2[n+]1CCCCCNCc1ccccc1 | 12% | 53% | –
Nc1ncnc2c1ncn2[C@@H]1O[C@H](COP(=O)(O)OP(=O)(O)O)[C@@H](O)[C@H]1O [ADENOSINE DIPHOSPHATE] | – | – | Activity [3]: 1.4; EC50 (HPr kinase/phosphorylase [5]): 4300 µM; EC50 [6]: 7400 µM; Activity [8]: 0.9
Nc1n(Cc2ccccc2)c2ccccc2[n+]1CCCCCCCCCCCCNc1ccccc1 | 46% | 96% | –
CCCCCCCCCCCC[n+]1c(N)n(CCCc2ccccc2)c2ccccc21 | 38% | 96% | –
NC(=O)CCCCC[n+]1c(N)n(Cc2ccccc2)c2ccccc21 | 3% | 11% | –
CCCCC[n+]1c(N)n(Cc2ccccc2)c2ccccc21 | 12% | 32% | –
Nc1c2ccccc2cc[n+]1CCCCCCCCCCCC[n+]1ccc2ccccc2c1N | – | – | inhibition [9]: < 5%
Nc1n(Cc2ccccc2)c2ccccc2[n+]1CCCCCCCCCCCCNC1CCCCC1 | 11% | 93% | –
CNC(=O)C[n+]1c(N)n(Cc2ccccc2)c2ccccc21 | 7% | 7% | –
Nc1n(Cc2ccccc2)c2ccccc2[n+]1CCCCCN1CCN(c2ccccc2)CC1 | 13% | 34% | –
Nc1n(Cc2ccccc2)c2ccccc2[n+]1CCCCCCCCCCCCN1CCN(c2ccccc2)CC1 | 41% | 96% | –
CCCCCCCCCCCC[n+]1c(N)n(Cc2ccc(C)cc2)c2ccccc21 | 0% | 23% | –
Nc1n(Cc2ccccc2)c2ccccc2[n+]1CCCCCCCCCCCCN1C(=O)c2ccccc2C1=O | 40% | 97% | –
Nc1sc2ccccc2[n+]1CCCCCCCCCCCC[n+]1c(N)sc2ccccc21 | – | – | inhibition [9]: < 5%
Nc1n(Cc2ccccc2)c2ccccc2[n+]1CCCCCCCCCCCCN1CCOCC1 | 31% | 90% | –
CC(C)(C)OC(=O)NCCCCCCCCCCC[n+]1c(N)n(Cc2ccccc2)c2ccccc21 | 14% | 96% | –
NCCCCCCCCCCC[n+]1c(N)n(Cc2ccccc2)c2ccccc21 | 24% | 62% | –
CC(C)(C)OC(=O)NCCC[n+]1c(N)n(Cc2ccccc2)c2ccccc21 | 18% | 12% | –
Nc1n(Cc2ccccc2)c2ccccc2[n+]1CCCCCCCCCCCCNCc1ccccc1 | 50% | 96% | –

SMILES | inhibition [1] | inhibition [2] | further results
Nc1cc2c(n[n+]1CCCCCCCCCCCC[n+]1nc3c(cc1N)-c1ccccc1CC3)CCc1ccccc1-2 | – | – | inhibition [9]: < 5%
Nc1n(Cc2ccccc2)c2ccccc2[n+]1CCCCCCCCCCCC[n+]1c(N)n(Cc2ccccc2)c2ccccc21.Nc1ncnc2c1ncn2[C@@H]1O[C@H](COP(=O)(O)OP(=O)(O)O)[C@@H](O)[C@H]1O | – | – | Activity [3]: 2.4; EC50 (HPr kinase/phosphorylase [10]): 16 µM; CI [11]: 1.1; CI [12]: 1; Activity [13]: 1.7; EC50 [14]: 14 µM; EC50 (HPr kinase/phosphorylase [5]): 10 µM; EC50 [15]: 12 µM; EC50 (HPr kinase/phosphorylase [16]): 5.2 µM; Activity [17]: 2.3; EC50 [6]: 21 µM; Activity [18]: 2.2; Activity [19]: 2.1; Activity [8]: 1.8
c1c[n+](CCCCCCCCCCCC[n+]2cc[nH]c2)c[nH]1 | – | – | inhibition [9]: < 5%
Nc1n(Cc2ccccc2)c2ccccc2[n+]1CCCCC[n+]1c(N)n(Cc2ccccc2)c2ccccc21 | – | – | Activity [3]: 1.3; EC50 (HPr kinase/phosphorylase [5]): 93 µM; EC50 [6]: 210 µM; Activity [8]: 1.3
Cn1c(N)[n+](CCCCCCCCCCCC[n+]2c(N)n(C)c3ccccc32)c2ccccc21 | – | – | inhibition [9]: 64%
Nc1n(Cc2ccccc2)c2ccccc2[n+]1CCCCCCCCCCCO | 9% | 37% | –
Nc1n(Cc2ccccc2)c2ccccc2[n+]1CCCCCC(=O)[O-] | 3% | 10% | –
Nc1n(Cc2ccccc2)c2ccccc2[n+]1CC(=O)[O-] | 2% | 3% | –
Nc1n(Cc2ccccc2)c2ccccc2[n+]1Cc1ccccc1 | 13% | 33% | –
Nc1n(Cc2ccccc2)c2ccccc2[n+]1CC(=O)Nc1ccccc1 | 13% | 16% | –
NCCC[n+]1c(N)n(Cc2ccccc2)c2ccccc21 | 18% | 24% | –
CCCCCCCCCCCC[n+]1c(N)n(Cc2ccc(Cl)c(Cl)c2)c2ccccc21 | 9% | 51% | –
Nc1cccc[n+]1CCCCCCCCCCCC[n+]1ccccc1N | – | – | inhibition [9]: < 5%
CC(C)(C)OC(=O)NCCCCCC[n+]1c(N)n(Cc2ccccc2)c2ccccc21 | 9% | 14% | –
Nc1n(Cc2ccccc2)c2ccccc2[n+]1CCCCCCCCCCC(=O)[O-] | 2% | 39% | –
CCC[n+]1c(N)n(Cc2ccccc2)c2ccccc21 | 13% | 14% | –
CCCCCCCC[n+]1c(N)n(Cc2ccccc2)c2ccccc21 | 9% | 55% | –
CCCCCCCCCCCC[n+]1c(N)n(Cc2ccc(OC)cc2)c2ccccc21 | 34% | 95% | –
Nc1n(Cc2ccccc2)c2ccccc2[n+]1CCCCCCCC[n+]1c(N)n(Cc2ccccc2)c2ccccc21 | – | – | Activity [3]: 2.2; EC50 (HPr kinase/phosphorylase [5]): 20 µM; EC50 [6]: 71 µM; Activity [8]: 1.1
Nc1n(Cc2ccccc2)c2ccccc2[n+]1CCCc1ccccc1 | 11% | 20% | –
CCCCCCCCCCCC[n+]1c(N)n(CCc2ccccc2)c2ccccc21 | 0% | 98% | –
Nc1n(Cc2ccccc2)c2ccccc2[n+]1CCCCCCO | 13% | 5% | –
CCCCCCCCCCCC[n+]1c(N)n(Cc2ccc(Cl)cc2)c2ccccc21 | 17% | 21% | –
